Compound activity from PubChem.
DNMT1 block: human DNMT1 methyltransferase inhibitors, primary screen, biochemical, molecular beacon, fluorescence, HinP1I cleavage, uHTS | 360,000 compounds, 0.83% hits | inhibition (reported as % activation of signal), % at 10 µM | DNA (cytosine-5)-methyltransferase 1 (Homo sapiens), P26358; in the data active means inhibition above about 50%
LMPTP block: LMPTP phosphatase inhibitors, primary screen, biochemical, fluorescence intensity, uHTS | recombinant LMPTP-A, OMFP fluorogenic substrate | 360,000 compounds, 0.22% hits | inhibition, % at 20 µM | Low molecular weight phosphotyrosine protein phosphatase (Homo sapiens), P24666;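 active means compounds that cut the enzyme signal by at least half of the control window in the single-dose screen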
Target sequence (P24666 whole entry, looked up): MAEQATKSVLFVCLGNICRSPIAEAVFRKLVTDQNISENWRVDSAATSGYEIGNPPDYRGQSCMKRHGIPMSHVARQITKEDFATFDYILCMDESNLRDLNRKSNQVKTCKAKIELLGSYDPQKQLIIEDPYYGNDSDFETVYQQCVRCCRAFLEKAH
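Test system – LMPTP-A phosphatase enzyme · Quantity – 0.625 nM LMPTP-A final · Reagent – OMFP substrate, 400 µM final · Dosing – one test concentration per compound, 20 µM, with 3% DMSO overall · Timing – 50 min enzyme reaction at room temperature, protected from light · Detection – fluorescence intensity · Controls – substrate-only low control, DMSO enzyme-plus-substrate high control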
SUMO1 PPI mod: modulators of SUMO1 protein-protein interactions, primary screen, biochemical, uHTS | Small ubiquitin-related modifier 1 (Homo sapiens), P63165 | SUMO1 binding to a labelled peptide, TR-FRET, 1 h | inhibition, % at 20 µM | 360,000 compounds, 0.33% hits; in the data active means inhibition above about 37%
Target sequence (P63165 whole entry, looked up): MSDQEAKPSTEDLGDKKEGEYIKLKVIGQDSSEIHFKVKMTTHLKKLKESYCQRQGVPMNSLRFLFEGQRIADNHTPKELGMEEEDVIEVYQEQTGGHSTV
Scp-1 inhibitor: Scp-1 phosphatase inhibitors, primary screen, biochemical, colorimetric, uHTS; AID 493091, 2011; Recombinant Scp1, phosphopeptide, malachite green phosphate absorbance; 340,000 compounds, 0.88% hits; inhibition, % at 20 µM;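 active means inhibition above about 50% at 20 µM, limit read from the data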
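Test system: SCP-1 catalytic domain; Buffer or medium: Acidic Tris acetate buffer with magnesium and detergent; Also added: Phosphorylated 17-residue peptide substrate; Compound: single 20 µM dose, 1% DMSO; Schedule: enzyme reaction 45 min at room temperature, colour 5 min, stabilisation 30 min; Signal: Phosphate-binding colour reagent, absorbance read at 630 nm.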
STEP block: STEP phosphatase inhibitors, primary screen, biochemical, fluorescence intensity, uHTS; inhibition, % at 20 µM; 360,000 compounds, 0.25% hits; recombinant STEP, OMFP fluorogenic substrate; Tyrosine-protein phosphatase non-receptor type 5 (Homo sapiens), P54829;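 active means inhibition at 20 µM, scaled per plate between control wells, above about 37%, limit read from the data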
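Assay system: isolated STEP enzyme. Buffer or medium: pH 6.0 Bis-Tris with DTT and Tween 20. Also added: fluorogenic phosphatase substrate OMFP at 25 µM final. Dosing: 20 µM, 1% DMSO. Timing: 20 min reaction, room temperature, in the dark. Measured by: fluorescence intensity, excitation 480 nm, emission 540 nm. Evaluation: normalized % inhibition.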
Rpn11 inh: Rpn11 (PSMD14) deubiquitinase inhibitors, primary screen, biochemical, fluorescence polarization, uHTS | inhibition, % at 20 µM | human 26S proteasome, Ub4-pepOG fluorescence polarization; 20S core pre-blocked with epoxomicin | 360,000 compounds, 0.59% hits | 26S proteasome non-ATPase regulatory subunit 14 (Homo sapiens), O00487;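 active means inhibition at 20 µM, scaled to each plate's controls, above about 33%, limit read from the data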
Target sequence (O00487 whole entry, looked up): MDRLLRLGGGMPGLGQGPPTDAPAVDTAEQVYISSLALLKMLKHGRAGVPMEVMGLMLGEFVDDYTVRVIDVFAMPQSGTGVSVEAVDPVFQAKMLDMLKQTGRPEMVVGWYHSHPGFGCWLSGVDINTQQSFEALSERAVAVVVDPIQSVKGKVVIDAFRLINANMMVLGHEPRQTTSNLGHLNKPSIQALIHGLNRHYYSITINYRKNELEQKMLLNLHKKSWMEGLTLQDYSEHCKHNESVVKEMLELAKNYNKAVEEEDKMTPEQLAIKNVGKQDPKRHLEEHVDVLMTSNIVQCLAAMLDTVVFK
Scp1 confirm: Scp-1 phosphatase inhibitors, retest, confirmation, biochemical, colorimetric, single concentration. shares compounds with Scp-1 inhibitor. inhibition, % at 20 µM. 2,500 compounds, 61% hits. AID 540281, 2011. recombinant SCP-1 catalytic domain, phosphate release, malachite green absorbance
MG interference: colorimetric readout interference by compounds, confirmation, artefact control for Scp-1 inhibitor project, biochemical, single concentration | Colorimetric interference counterscreen, malachite green absorbance 630 nm | apparent inhibition (interference), % at 20 µM | AID 540313, 2011 | 2,500 tested, under 10 active | shares compounds with Scp-1 inhibitor;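 further: compounds added after enzyme reaction finished so only phosphate colour detection is probed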
Scp-1 Tm shift: Scp-1 binding by thermal shift, confirmation, orthogonal assay for Scp-1 inhibitor project, biophysical, differential scanning fluorimetry | 1,500 compounds, 25% hits | AID 540329, 2011 | shares compounds with Scp-1 inhibitor | Recombinant SCP1, Sypro Orange thermal shift Tm | thermal shift relative to vanadate control, % at 40 µM;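 active means substances whose mean melting-temperature shift, as a percentage of the reference inhibitor's shift, reaches about 5.3%, limit read from the data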
A number is an active result; . = inactive; / = not tested or not shown. An excerpt weighted towards active compounds, which were near 2.3% of everything screened.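 How the source made its calls, unless noted: active means inhibition of at least 30% at 20 µM; inactive means the rest.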

SMILES	DNMT1 block	LMPTP block	SUMO1 PPI mod	Scp-1 inhibitor	STEP block	Rpn11 inh	Scp1 confirm	MG interference	others
C[n+]1ccccc1/C=C/c1ccc([N+](=O)[O-])cc1	.	.	.	.	.	.	/	/
COC(=O)c1nnn(-c2nonc2N)c1CSc1nnc(C)s1	.	.	.	50.9	.	.	.	.
O=C(c1cccc2ccccc12)C1CCCN(C(=O)c2ccc(N3CCOCC3)cc2)C1 (stereo unspecified)	.	.	.	.	.	.	/	/
Cc1cc(=O)oc2cc(OCC(=O)c3ccccc3)ccc12	.	.	.	.	.	.	/	/
O=C(OCc1nc2ccccc2s1)c1cccc(S(=O)(=O)N2CCOCC2)c1	.	.	.	.	.	.	/	/
COc1ccc(OC)c(S(=O)(=O)N2CCCC(C(=O)NCCN3CCOCC3)C2)c1 (stereo unspecified)	.	.	.	.	.	.	/	/
CCN(CC)S(=O)(=O)c1cccc(NC(=O)COc2ccc(C#N)cc2OC)c1	.	.	.	.	.	.	/	/
O=C(N=C1SC2CS(=O)(=O)CC2N1c1ccccc1Cl)C1CCCO1 (stereo unspecified)	.	.	.	.	.	.	/	/
O=Cc1ccc(Oc2cnccn2)cc1	.	.	.	.	.	.	/	/
COc1cc(-c2nnc(COC(=O)c3ccc(C)o3)o2)cc(OC)c1OC	.	.	.	59	.	.	47	.	Scp-1 Tm shift=.
CC(=O)N1c2cc3ccccc3cc2N(C(C)=O)c2cc3ccccc3cc21	.	.	.	.	.	.	/	/
CC1=Nc2ccc(C)cc2/C1=C/c1c(N)n2nc(CC(=O)N3CCOCC3)sc2nc1=O	.	.	.	.	.	.	/	/
c1ccc2[nH]c(NCCCN3CCOCC3)nc2c1	.	.	.	.	.	.	/	/
CCOC(=O)c1c(NC(=O)C2C3C=CC(C3)C2(C)C(=O)O)sc2c1CCCC2 (stereo unspecified)	.	.	.	53	.	.	56	.	Scp-1 Tm shift=.
CCCn1c(N2CCN(CC(=O)c3c[nH]c4ccccc34)CC2)nc2c1c(=O)[nH]c(=O)n2C	.	.	.	99	.	.	.	.
Cc1ccc(NC(=O)N2CCC(NC(=O)c3cccc(C)c3)CC2)cc1	.	.	.	103.0	.	.	54.7	.	Scp-1 Tm shift=.
Cc1cc(C(=O)COc2ccc3ccc(=O)oc3c2)c(C)n1Cc1cccs1	.	.	.	66.2	.	.	52.8	.	Scp-1 Tm shift=.
O=C(CNc1ccc(Br)cc1)Nc1ccc(S(=O)(=O)N2CCCC2)cc1	.	.	.	.	.	.	/	/
CCOC(=O)c1c(NC(=O)C(C)OC(=O)C2=COCCO2)sc2c1CCCC2 (stereo unspecified)	.	.	.	.	.	.	/	/
Cc1ccc(OCC(=O)c2cc(C)n(Cc3cccs3)c2C)c([N+](=O)[O-])n1	.	.	.	.	.	.	/	/
CC(=O)c1cccc(OC(=O)c2ccc3c(=O)n4c(nc3c2)CCC4)c1	.	.	.	67.6	.	.	.	.
COc1ccc2c(c1)c(=O)oc1c(C)c(OCC(=O)N3CCc4ccccc4C3)ccc12	.	.	.	.	.	.	/	/
Cc1cccc(OCCn2c(-c3ccco3)nc3ccccc32)c1	.	.	.	.	.	.	/	/
COc1cccc(C(C)(O)c2nc(-c3ccccc3C)cs2)c1 (stereo unspecified)	.	.	.	/	.	.	/	/
O=S(=O)([O-])CCC[n+]1ccc(Oc2ccccc2)cc1	.	.	.	95.4	.	.	93.5	.	Scp-1 Tm shift=.
SMILES	DNMT1 block	LMPTP block	SUMO1 PPI mod	Scp-1 inhibitor	STEP block	Rpn11 inh	Scp1 confirm	MG interference	others
CCN(CC)S(=O)(=O)c1ccc(OC)c(NC(=O)Cc2cccs2)c1	.	.	.	87	.	.	74	.	Scp-1 Tm shift=6.3
O=C(NCc1cccc(C(F)(F)F)c1)C1CC(c2c(Cl)cccc2Cl)=NO1 (stereo unspecified)	.	.	.	.	.	.	/	/
Cc1cc(C)cc(NS(=O)(=O)c2c(C(=O)N3CCOCC3)c(C)n(C)c2C)c1	.	.	.	.	.	.	/	/
CC1(C)CC(N2CCCC2)=CC(=[N+]2CCCC2)C1	.	.	.	100	.	.	92	.	Scp-1 Tm shift=.
O=C(NCCN1CCNC1=O)C1CCC(=O)N(CCc2ccccc2)C1 (stereo unspecified)	.	.	.	.	.	.	.	.
COc1ccc(OC)c(C2CC(=O)N3CN(c4ccccc4)CSC3=C2C#N)c1 (stereo unspecified)	.	.	.	.	.	.	/	/
CCOc1ccc(S(=O)(=O)NCCC(=O)OCC(=O)NC(=O)c2cccn2C)cc1	.	.	.	.	.	.	/	/
Cn1nc2c3ccccc3n(Cc3ccccc3)c2nc1=S	.	.	.	.	.	.	/	/
C[C@@H](NC(=O)/C(C#N)=C/c1ccc(O)c(O)c1)c1ccccc1	.	.	.	.	.	.	/	/
COc1ccc(S(=O)(=O)CCC(=O)Nc2c(C)n(C)n(-c3ccccc3)c2=O)cc1	.	.	.	55	.	.	.	.
O=C(CSc1ncccn1)NC1CCS(=O)(=O)C1 (stereo unspecified)	.	.	.	.	.	.	/	/
C#CCn1c(=NC(=O)c2ccc(Br)s2)sc2cc(NC(C)=O)ccc21	.	.	.	54.0	.	.	70.4	.	Scp-1 Tm shift=.
O=[N+]([O-])c1cc(S(=O)(=O)Nc2ccccc2)ccc1Nc1ccccc1	.	.	.	61	.	.	.	.
